PAFAH2 FP inh: inhibitors of human PAFAH2 | recombinant PAFAH2, FP-rhodamine activity probe, fluorescence polarization | inhibition, % at 3.39 µM | 0.99% of 340,000 active | AID 492956;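 active means inhibition above the mean over all tested compounds plus 3 SD, cut at about 30% in these data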;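 further: inhibitors block probe labeling of enzyme so polarization drops; 0% = enzyme with DMSO and 100% = wells lacking PAFAH2 protein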
PAFAH1B2 inh: PAFAH1B2 (human) inhibition; inhibition, % at 3.39 µM; 1.2% of 340,000 active; P68402; AID 492953; recombinant PAFAH1B2, FP-rhodamine activity probe, fluorescence polarization;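 active means inhibition above the mean of all tested compounds plus 3 SD, cut at about 24% in these data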;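 further: 0% = enzyme with DMSO and 100% = wells lacking PAFAH1B2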
PAFAH1B3 inh: inhibitors of human PAFAH1B3. recombinant PAFAH1B3, FP-rhodamine probe, fluorescence polarization. inhibition, % at 3.39 µM. 0.28% of 340,000 active. AID 492972;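 active means inhibition above the screen-wide average of all tested compounds plus 3 SD, cut at about 25% in these data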;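 further: 0% = enzyme with DMSO only and 100% = wells lacking PAFAH1B3 protein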
Target sequence (Q15102 whole entry, looked up): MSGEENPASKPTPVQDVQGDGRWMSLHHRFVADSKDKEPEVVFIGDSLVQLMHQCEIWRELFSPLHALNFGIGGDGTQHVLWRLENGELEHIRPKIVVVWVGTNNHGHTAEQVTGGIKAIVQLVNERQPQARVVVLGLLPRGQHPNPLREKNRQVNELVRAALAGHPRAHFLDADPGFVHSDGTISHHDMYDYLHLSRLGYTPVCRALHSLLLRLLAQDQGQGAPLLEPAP
pPAFAH FP inh: pPAFAH (human) enzyme inhibition; recombinant pPAFAH, FP-rhodamine probe fluorescence polarization; AID 463082; 1.5% of 330,000 active; inhibition, % at 3.39 µM;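 active means inhibition above the mean inhibition across the screen plus 3 SD, cut at about 25% in these data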;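 further: inhibitors block binding of the rhodamine activity-based probe so polarization drops; 0% = enzyme with DMSO and 100% = wells lacking pPAFAH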
ARFGAP1 inh: inhibits rat ARF GTPase activating protein 1. Arfgap1-stimulated ARF1 GTP hydrolysis, GDP FP detection. inhibition, % at 16.5 µM. 0.26% of 360,000 active. Q62848. AID 651572;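 active means inhibition above a per-plate limit, mean inhibition of low control wells plus 3 SD, cut at about 25% in these data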;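 further: 0% = DMSO wells with enzyme and 100% = wells lacking Arfgap1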
Target sequence (Q62848 1-136 limits assumed): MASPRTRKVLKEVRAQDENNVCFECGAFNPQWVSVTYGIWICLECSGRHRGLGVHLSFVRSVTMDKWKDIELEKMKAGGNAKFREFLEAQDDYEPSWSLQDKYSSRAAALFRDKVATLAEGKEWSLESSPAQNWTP
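system = rat Arfgap1 catalytic domain, aa 1-136 | technique = FP, GDP Alexa 633 tracer displaced from anti-GDP antibody, 620/688 nm | compound = one concentration, 16.5 µM, DMSO 1.26% | medium = HEPES-based buffer, pH 7.5 | timing = compound-enzyme preincubation 20 min, reaction 120 min, detection 60 min, 25 °C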
ASAP1 inh: ASAP1 ArfGAP inhibition | Q9ULH1 | ASAP1-stimulated ARF1 GTP hydrolysis, GDP FP detection | inhibition, % at 16.5 µM | 0.19% of 360,000 active; in the data active means inhibition above about 25%;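 further: 0% = vehicle with enzyme and substrate and 100% = no enzyme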
PAFAH2 FP conf: confirmation of human PAFAH2 inhibitors. 65% of 2,300 active. recombinant PAFAH2, FP-rhodamine activity probe, fluorescence polarization. AID 493030. inhibition, % at 3.39 µM. shares compounds with PAFAH2 FP inh;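 active means mean inhibition over three repeats above a set limit taken from the earlier primary screen, cut at about 30% in these data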;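 further: inhibitor blocks binding of rhodamine activity probe so polarization falls; 0% = enzyme with DMSO and 100% = wells lacking PAFAH2 protein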
PAFAH1B3 conf FP: PAFAH1B3 (human) inhibition, confirmed; AID 493032; inhibition, % at 3.39 µM; shares compounds with PAFAH1B3 inh; recombinant PAFAH1B3, FP-Rh activity-based probe, fluorescence polarization; 30% of 390 active;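 active means average inhibition over triplicate runs above the hit cutoff set in the earlier primary screen, cut at about 25% in these data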;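 further: 0% = enzyme with DMSO and 100% = wells lacking PAFAH1B3 protein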
ASAP1 GAP conf: ASAP1 inhibition confirmed; shares compounds with ASAP1 inh; inhibition, % at 16.5 µM; AID 624431; 37% of 620 active; ASAP1-stimulated Arf1 GTPase, GDP fluorescence polarization;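 active means mean inhibition over triplicates exceeds the hit threshold derived for the earlier primary screening run, cut at about 25% in these data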
* = called active by the depositor; / = no result given. Most compounds without a hit are left out; they make up all but 2.7% or so of the library.

SMILES	PAFAH2 FP inh	PAFAH1B2 inh	PAFAH1B3 inh	pPAFAH FP inh	ARFGAP1 inh	ASAP1 inh	PAFAH1B3 conf FP	others
O=C(OCc1cn(-c2ccc(Cl)cc2)nn1)c1ccccc1	69*	5	4	10	21	-13	/	PAFAH2 FP conf=69*
CC1CCCC(C)N1C(=O)COC(=O)CCC(=O)c1ccc(F)cc1 (stereo not drawn)	4	4	7	1	-4	29*	/	ASAP1 GAP conf=2
O=C(O)CCCN1C(=O)/C(=C\C(Cl)=C\c2ccccc2)SC1=S	61*	4	8	/	0	33*	/	PAFAH2 FP conf=17;ASAP1 GAP conf=61*
O=C(C(=O)N1CCN(S(=O)(=O)c2cccc(C(F)(F)F)c2)CC1)c1cccc(C(F)(F)F)c1	/	/	/	/	6	5	/
O=C(NN=Cc1ccccc1O)C(=O)Nc1ccc(F)cc1	/	/	/	/	7	-2	/
O=C1NC(=S)S/C1=C\C=C\c1ccc([N+](=O)[O-])o1	43*	9	17	/	8	29*	/	PAFAH2 FP conf=27;ASAP1 GAP conf=11
Cc1ccc(C(=O)NC2(O)C(=O)c3ccccc3C2=O)cc1C	24	8	37*	2	22	24	37*
CCOC(=O)N[C@H](C(=O)N1CCC[C@H]1C(=O)NCCc1ccccc1Cl)C1CCCCC1	/	/	/	/	1	-19	/
Cc1cccc(/N=C/c2sc3ccccc3c2O)n1	-16	-8	-11	-3	21	28*	/	ASAP1 GAP conf=16
O=C(COC(=O)c1ccc([N+](=O)[O-])s1)NC(c1ccccc1)c1ccccc1	16	8	42*	13	-11	-2	16
Cc1ccc(S(=O)(=O)N2CC(C(=O)O)=CC[C@H]2c2ccc3c(c2)OCO3)cc1	3	7	4	1	-7	-17	/
CC1(C)CC(=O)C=C(c2ccc(-c3ccc4[nH]ccc4c3)cc2)C1=O	/	/	/	/	-2	11	/
Cn1cnnc1Sc1ccc(C(=O)OCC(=O)Nc2ccccc2)cc1[N+](=O)[O-]	59*	0	0	7	-5	-7	/	PAFAH2 FP conf=41*
CN(C(=O)CC1C(=O)NCCN1Cc1ccc(F)cc1)C1CCOCC1 (stereo not drawn)	-1	3	7	3	-1	-2	/
C[C@@H]1CNC(=O)c2c(C(=O)N3CCN(c4ccccc4)CC3)ncn21	/	/	/	/	-6	7	/
COc1ccc(C(C#N)=C2C=CC(=NO)C=C2)cc1	10	14	6	-3	15	11	/
COc1ccc(NC(=O)C2Cc3ccccc3C(=O)O2)cc1 (stereo not drawn)	8	4	1	3	-5	-6	/
CC1(C)C=C2C(=NN(c3ccccc3)C(N)=C2C#N)CO1	4	12	44*	8	9	26*	51*	ASAP1 GAP conf=8
CCN(CC(=O)Nc1c(F)cccc1F)C(=O)c1cccn1C	/	/	/	/	-5	-8	/
CCc1nc2ccc(C(=O)NCCc3ccco3)cc2nc1CC	-15	1	10	2	/	/	/
COc1ccc(C(=O)CCc2ccccc2)c(O)c1	0	8	2	3	-1	0	/
S=C(Nc1ccc2nsnc2c1)N1CCCCC1	15	12	51*	1	22	25*	9	ASAP1 GAP conf=0
COc1ccc2c3c(cccc13)N(C)N=C2C	16	13	27*	23	-13	-4	25
O=C(NNC(=O)c1ccc(F)c(S(=O)(=O)N2CCOCC2)c1)c1ccc([N+](=O)[O-])cc1	-7	3	8	-2	12	-16	/
N#CC(C#N)=C1C=C2C=C(N3CCOCC3)CCC2CC1 (stereo not drawn)	27	18	34*	/	-6	8	14

Bioassay records from PubChem BioAssay.
